A word on the Emax: it is the maximal effect, on the per cent scale that the assay sets. What is called pEC50 is −log10 of the EC50, conventionally taken in molar units.

pEC50: −log10 of the molar value.

The subject of the first experiment is Aorta. Briefly: Vasodilatory activity in Sprague-Dawley rat aortic rings with endothelium assessed as inhibition of phenylephrine-induced vasoconstriction relative to phenylephrine. In kind it is functional. An outline of the steps:
(§1)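 Endothelium-intact aortic rings from male Sprague-Dawley rats (4–6 months, ~250 g) were equilibrated for ≥1 h and then contracted isometrically with phenylephrine. Once tone stabilized (~20 min), compound was added cumulatively at 15–20 min intervals until relaxation reached steady state, with vehicle-only tissues run in parallel. Emax was taken as % of the PE contraction, and EC50 came from nonlinear regression of the concentration-response curve.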
For `COC(=O)C1=C(C)NC(C)=C(C(=O)OCCOc2cc(O)cc(O)c2C(=O)/C=C/c2cccc(Br)c2)C1c1cccc([N+](=O)[O-])c1` (configuration not stated), the Emax was 102%.
As to `COC(=O)C1=C(C)NC(C)=C(C(=O)OCCOc2cc(O)cc(O)c2C(=O)/C=C/c2ccc(O)cc2)C1c1cccc([N+](=O)[O-])c1` (configuration not stated), the Emax turned out to be 104%.
For the compound `COC(=O)C1=C(C)NC(C)=C(C(=O)OCCOc2cc(O)ccc2C(=O)/C=C/c2ccc3c(c2)OCO3)C1c1cccc([N+](=O)[O-])c1` (configuration not stated), the Emax came to 103%.
On the same count and under the same terms, to `O=C(/C=C/c1ccc2c(c1)OCO2)c1c(OCCO[N+](=O)[O-])cc(OCCO[N+](=O)[O-])cc1OCCO[N+](=O)[O-]` belongs 104%; to `Cc1c(COc2cc(O)c(C(=O)/C=C/c3ccc4c(c3)OCO4)c(OCCO[N+](=O)[O-])c2)no[n+]1[O-]`, 96%; to `Cc1c(COc2cc(O)cc(O)c2C(=O)/C=C/c2ccc3c(c2)OCO3)no[n+]1[O-]`, 95.7%.
Regarding `Cc1no[n+]([O-])c1COc1cc(O)cc(O)c1C(=O)/C=C/c1ccc2c(c1)OCO2`, the Emax came to 100%.
In the case of `O=C(/C=C/c1ccc2c(c1)OCO2)c1c(O)cc(O)cc1OCCO[N+](=O)[O-]`, the Emax came to 103%.
As to `COC(=O)C1=C(C)NC(C)=C(C(=O)OCCOc2cc(O)cc(O)c2C(=O)/C=C/c2ccc3c(c2)OCO3)C1c1cccc([N+](=O)[O-])c1` (configuration not stated), the Emax worked out at 98.6%.

In the next experiment the test system is Aorta. Nature of the experiment: Vasodilatory activity in Sprague-Dawley rat aortic rings with endothelium assessed as inhibition of phenylephrine-induced vasoconstriction. In kind it is functional, tissue-based. A digest of the protocol: as §1
As for `COC(=O)C1=C(C)NC(C)=C(C(=O)OCCOc2cc(O)cc(O)c2C(=O)/C=C/c2cccc(Br)c2)C1c1cccc([N+](=O)[O-])c1` (configuration not stated), the Activity result was “Dose-dependent effect” and the pEC50 is 5.19.
The matching figures for `COC(=O)C1=C(C)NC(C)=C(C(=O)OCCOc2cc(O)cc(O)c2C(=O)/C=C/c2ccc(O)cc2)C1c1cccc([N+](=O)[O-])c1` (configuration not stated): “Dose-dependent effect” and 5.54.
With `COC(=O)C1=C(C)NC(C)=C(C(=O)OCCOc2cc(O)ccc2C(=O)/C=C/c2ccc3c(c2)OCO3)C1c1cccc([N+](=O)[O-])c1` (configuration not stated), the Activity result is “Dose-dependent effect” and the pEC50 was 5.01.
For `O=C(/C=C/c1ccc2c(c1)OCO2)c1c(OCCO[N+](=O)[O-])cc(OCCO[N+](=O)[O-])cc1OCCO[N+](=O)[O-]` the same measures were “Dose-dependent effect” and 5.08.
The matching figures for `Cc1c(COc2cc(O)c(C(=O)/C=C/c3ccc4c(c3)OCO4)c(OCCO[N+](=O)[O-])c2)no[n+]1[O-]`: “Dose-dependent effect” and 5.03.
For `Cc1c(COc2cc(O)cc(O)c2C(=O)/C=C/c2ccc3c(c2)OCO3)no[n+]1[O-]` the same measures were “Dose-dependent effect” and 4.92.
As for `Cc1no[n+]([O-])c1COc1cc(O)cc(O)c1C(=O)/C=C/c1ccc2c(c1)OCO2`, the Activity result is “Dose-dependent effect” and the pEC50 is 5.05.
For `O=C(/C=C/c1ccc2c(c1)OCO2)c1c(O)cc(O)cc1OCCO[N+](=O)[O-]`, the Activity entry was “Dose-dependent effect” and the pEC50 was 4.87.
For `COC(=O)C1=C(C)NC(C)=C(C(=O)OCCOc2cc(O)cc(O)c2C(=O)/C=C/c2ccc3c(c2)OCO3)C1c1cccc([N+](=O)[O-])c1` (configuration not stated), the Activity result is “Dose-dependent effect” and the pEC50 is 5.03.
